# TAAR1 ag: agonists of human TAAR1; CHO RD-HGA16 TAAR1, Fluo-8 calcium fluorescence; vehicle wells 0%, saturating PEA agonist 100%; activation, % at 3 µM; 360,000 compounds, 0.99% hits;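 active means activation above the mean activation of all test compounds in the run plus 3 SD, cut at about 38% in these data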
# Target sequence (Q96RJ0 whole entry, looked up): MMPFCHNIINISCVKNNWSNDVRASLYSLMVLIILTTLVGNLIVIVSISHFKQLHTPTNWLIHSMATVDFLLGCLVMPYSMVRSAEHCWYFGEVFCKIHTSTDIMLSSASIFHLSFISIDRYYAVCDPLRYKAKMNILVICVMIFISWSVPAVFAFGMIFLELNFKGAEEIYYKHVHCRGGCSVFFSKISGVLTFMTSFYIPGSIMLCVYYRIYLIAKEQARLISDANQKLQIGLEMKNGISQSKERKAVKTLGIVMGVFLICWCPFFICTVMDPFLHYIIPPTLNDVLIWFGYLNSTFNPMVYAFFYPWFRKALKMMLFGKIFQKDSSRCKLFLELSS
#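 System: CHO RD-HGA16 cells carrying human TAAR1 plus Gα16; Incubation: 17-24 h seeding, 75 min 37 °C dye, 30 min RT; Measured by: Fluo-8 fluorescence, 5 s baseline then 140 s kinetic read; Control set: DMSO and PEA EC100; Replication: single well for each compound.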
# TAAR1 antagonist: antagonists of human TAAR1; CHO RD-HGA16 TAAR1, Fluo-8 calcium fluorescence, antagonist; Q96RJ0; 360,000 compounds, 1.5% hits; inhibition, % at 3 µM;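 active means inhibition above a per-plate cutoff, the mean inhibition of test compounds on that plate plus 3 SD, cut at about 49% in these data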;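 further: 0% = DMSO plus EC80 beta-PEA response and 100% = DMSO alone without agonist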
#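 Test system: RD-HGA16 CHO cells with stable hTAAR1 and Gα16 / Probe or stimulus: EC80 β-phenethylamine stimulus / Times: seeding 17-24 h prior, 75-min 37 °C, 30-min RT dye loading / Detection: Fluo-8 calcium-sensitive fluorescence / Read-out basis: % inhibition scaled between DMSO and EC80 PEA controls / Repeats: singlicate, one well per test compound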
# TMEM16A inh: mouse TMEM16A channel inhibition, primary screen; Q8BHY3; HEK293 TMEM16A/YFP iodide influx fluorescence, ionomycin; normalized B-score (activity score, 25-100; higher = stronger inhibition) at 10 µM; 310,000 compounds, 1.2% hits;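 active means ratio plate-corrected score three or more library SD toward inhibition, starting fluorescence score within five deviations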;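 further: score derived from kinetic fluorescence span divided by baseline fluorescence per well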
# CRFBP-R2 block: CRF-BP/CRF-R2 complex antagonism | HEK293 CRF-R2/CRF-BP, CRF-induced calcium fluorescence | inhibition, % at 11.8 µM | 350,000 compounds, 0.59% hits | AID 588475;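 active means inhibition of the ligand-induced calcium signal above about 50% at the single tested concentration, limit read from the data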
# CRFR2-BP ag: CRF-BP/CRF-R2 complex agonism | activation, % at 13.2 µM | AID 588473 | 350,000 compounds, 0.46% hits | HEK293 CRF-R2/CRF-BP, calcium dye fluorescence (FLIPR); percent of saturating CRF peptide response;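 active means activation of at least 50%, plus an integration ratio under a set limit after plate pattern correction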;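 further: plate controls were neutral control wells without compound for no effect and CRF at EC100 for full effect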
# ANO1 activ: activates or potentiates the mouse TMEM16A chloride channel; Q8BHY3; 340,000 compounds, 0.3% hits; B-score at 10 µM; HEK293 TMEM16A/YFP-H148Q/I152L, iodide quench fluorescence; hits give low values;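 active means fluorescence-ratio B-score plate-corrected deviation score at least 3 library SD below zero, with starting fluorescence score within 5 deviations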;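 further: channel opened by trigger with iodide after compound preincubation; score built on the fluorescence ratio of max minus min over baseline; more negative score means more quench and so TMEM16A activation or potentiation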
# nonsel antag count: nonselective antagonism, TAAR1 counter-screen; AID 651780; 2,400 compounds, 77% hits; counterscreen cell line, calcium fluorescence, antagonist mode; inhibition, % at 3 µM; shares compounds with TAAR1 antagonist; in the data active means inhibition above about 22%;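 further: CHO-Ga16 host cells stimulated with ATP at an EC80 level; 0% = agonist EC80 plus vehicle and 100% = vehicle without agonist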
# TAAR1 antag conf: confirmation of human TAAR1 antagonists; inhibition, % at 3 µM; TAAR1-expressing cells, fluorescence antagonist read-out; shares compounds with TAAR1 antagonist; AID 651785; 2,400 compounds, 40% hits; in the data active means inhibition above about 49%;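 further: CHO-Ga16 host cells challenged with agonist PEA near its EC80; 0% = agonist at EC80 plus vehicle and 100% = vehicle with no agonist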
# Ga16 nonsel ag: nonselective Ga16 agonist in TAAR1 antagonist counter-screen; Ga16-expressing cells, calcium fluorescence, agonist counterscreen; 2,400 compounds, 18% hits; activation, % at 3 µM; shares compounds with TAAR1 antagonist; in the data active means activation above about 12%;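 further: 0% = vehicle wells and 100% = saturating stimulus response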
# TAAR1 ag count: activates human TAAR1 in antagonist counter-screen; shares compounds with TAAR1 antagonist; hTAAR1 cell line, fluorescence activation, agonist mode; activation, % at 3 µM; 2,400 compounds, 2% hits; in the data active means activation above about 37%;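 further: CHO cells stably expressing TAAR1 with calcium dye readout; 0% = DMSO vehicle and 100% = full agonist response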
# * hit, by the source's call; i = inactive; . = no result given. Rows were chosen to be rich in hits. Some 3.9% of all compounds tested hit in one or more screens of this group.
SMILES,TAAR1 ag,TAAR1 antagonist,TMEM16A inh,CRFBP-R2 block,CRFR2-BP ag,ANO1 activ,nonsel antag count,TAAR1 antag conf,Ga16 nonsel ag,TAAR1 ag count
COC(=O)C1=C(C)N(Cc2ccc(C(F)(F)F)cc2)C(=NCc2ccc3c(c2)OCO3)NC1c1cccc(Cl)c1 (stereo unspecified),29,49*,.,.,.,.,31*,30,14*,34
Cc1ccc(-c2cc(C(=O)N3CCOCC3)c3ccccc3n2)cc1,4,7,i,-10,0,i,.,.,.,.
CCOc1cc(C)nc(N2CCCC(C(=O)NCc3ccccc3F)C2)n1 (stereo unspecified),10,4,i,-6,0,i,.,.,.,.
COc1ccc(Nc2ncnc3sccc23)cc1OC,0,-7,i,-26,-2,.,.,.,.,.
CSCCC(NC(=O)c1ccccc1Cl)C(=O)N(C)CC(=O)Nc1ccc(N2CCOCC2)cc1 (stereo unspecified),1,-3,i,14,-2,i,.,.,.,.
CC(NC(=O)c1cc2c(=O)n(C)c3ccccc3c2n1C)c1ccc2c(c1)OCCO2 (stereo unspecified),7,59*,i,18,2,i,22*,34,4,3
CC(=O)N1CCN(C(=O)c2cc(-c3cccc4ccccc34)nc3ccccc23)CC1,12,67*,i,16,1,i,33*,48,9,10
N#Cc1c(N)[nH]c2ccc(Sc3ccccc3)cc12,25,54*,.,35,1,i,28*,41,12*,24
CCOC(=O)c1cccc(NC(=O)c2ccc3c(c2)C(=O)N(CC2CCCO2)C3=O)c1 (stereo unspecified),9,68*,i,7,-1,i,24*,41,9,7
O=C(CSCC(=O)NN=Cc1ccccc1)NN=Cc1ccccc1,31,-12,.,3,3,.,.,.,.,.
O=C(Nc1cccnc1)c1cc(F)c(F)cc1Cl,8,-19,i,18,-2,i,.,.,.,.
O=C(O)COCC(=O)Nc1ccc(OCCc2ccccc2)cc1,6,-7,i,-18,0,i,.,.,.,.
COC(=O)Cc1ccc(OC2(C)CCN(Cc3csc4ccccc34)C2)cc1 (stereo unspecified),9,-15,.,.,.,.,.,.,.,.
CCOC(=O)CSc1nnc(COc2cccc(C)c2)o1,-1,20,i,3,0,i,.,.,.,.
CC(=O)Nc1cc(-c2ccc(CO)cc2)cn2c(-c3cccc(C(F)(F)F)c3)cnc12,13,70*,.,.,.,.,36*,51*,10,15
CCn1c(COC(=O)CNC(=O)c2ccccc2)nc2cc(S(=O)(=O)N(C)C)ccc21,1,-4,i,-10,0,i,.,.,.,.
O=C(CS(=O)(=O)c1cn(CC(=O)N2CCOCC2)c2ccccc12)Nc1ccccc1F,0,-19,i,-1,0,i,.,.,.,.
CCOC(=O)Cc1csc(NC(=O)c2ccc(N3CCOCC3)cc2[N+](=O)[O-])n1,20,55*,.,-6,5,i,38*,53*,11,12
Cc1ccc(CCNC(=O)CC2Oc3ccc(C)cc3NC2=O)cc1 (stereo unspecified),2,-1,i,-8,-4,i,.,.,.,.
COc1ccc(S(=O)(=O)Nc2ccccc2-c2nnn(CC(=O)Nc3ccccc3OC)n2)cc1,2,37,i,0,-1,i,.,.,.,.
COc1ccc(C(=O)NC2CCN(C(=O)NCc3ccccc3)CC2)cc1,-2,-8,i,-7,0,i,.,.,.,.
C=CCC[C@@H](Cc1ccc(F)cc1)C(=O)OC[C@H](C)NC(=O)[C@H](CC=C)CC(=O)N(CCO)Cc1ccccc1,15,71*,.,5,-2,i,27*,40,5,2
CC(C)(C)c1ccc(SC2=C[C@@]3(O)CC[C@@H](O)[C@@](Sc4ccc(C(C)(C)C)cc4)(C2=O)[C@H]3O)cc1,4,73*,.,.,.,.,33*,40,2,-2
Cc1ccc(S(=O)(=O)N(C)CC(=O)OCC(=O)c2ccc3c(c2)NC(=O)CO3)cc1,-1,102*,.,3,-1,i,26*,28,10,4
CCNc1nc(NCC)n2c(SCC(=O)N(CC)C3CCCCC3)nnc2n1,1,19,i,-5,-1,i,.,.,.,.
SMILES,TAAR1 ag,TAAR1 antagonist,TMEM16A inh,CRFBP-R2 block,CRFR2-BP ag,ANO1 activ,nonsel antag count,TAAR1 antag conf,Ga16 nonsel ag,TAAR1 ag count
CN(CC(=O)Nc1ccccc1Cl)C(=O)CSc1nnc(-c2ccco2)n1C,-1,-30,.,8,-2,i,.,.,.,.
N#Cc1nc(COc2ccccc2F)oc1NCc1ccc(F)cc1,-1,26,i,15,1,i,.,.,.,.
CC1CC(=O)Nc2ccccc2N1C(=O)CSc1ncnc2sccc12 (stereo unspecified),1,0,.,-1,0,i,.,.,.,.
O=C(N/N=C/c1cccc(Oc2ccc([N+](=O)[O-])cc2[N+](=O)[O-])c1)c1cncc(Br)c1,21,55*,i,5,0,i,51*,54*,16*,12
CC(OC(=O)[C@@H]1CCCN1C(=O)c1cccs1)C(=O)Nc1cccc([N+](=O)[O-])c1 (stereo partly specified),9,66*,.,-2,-3,i,42*,47,13*,13
O=C([C@H](Cc1ccccc1)NS(=O)(=O)c1ccc(Cl)cc1)N1CC[C@@]2(O)CCCC[C@H]2C1,26,56*,i,-16,0,i,24*,46,8,9
O=C(NCCCN1CCOCC1)c1ccccc1N1C(=O)[C@@H]2Cc3c([nH]c4ccccc34)C(c3ccc(F)cc3)N2C1=O (stereo partly specified),12,73*,i,-13,2,i,26*,41,6,7
Cc1ccc(-c2ccc(/C=C3\C(=O)ON=C3c3ccccc3)o2)c([N+](=O)[O-])c1,21,65*,100*,-1,40,-5.7*,78*,81*,24*,28

# From PubChem
